Measured values reported in ChEMBL document CHEMBL4266040, “Structure-Based Engineering of Irreversible Inhibitors against Histone Lysine Demethylase KDM5A” (J Med Chem, 2018).
Calls of active or inactive are those of the source. No cut-off for these calls is given here.

What was measured:
[1] = molecular target: T1, Lysine-specific demethylase 5A (Homo sapiens, UniProt P29375); experiment: Inhibition of KDM5A in human MCF7 cells assessed as effect on H3K27me3 methylation levels at 1 to 10 uM after 30 hrs by Western blot analysis; format: cell-based
Procedure, shortened: (§1)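 MCF7 breast cancer cells were exposed to compound, with a 0.1% DMSO control, for 30 or 48 h. Total cell lysates were then probed by Western blot with antibodies to histone methylation marks.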

[2] = molecular target: T1, Lysine-specific demethylase 5A; experiment: Inhibition of KDM5A in human MCF7 cells assessed as effect on H3K4me3 methylation levels at 1 to 10 uM after 30 hrs by Western blot analysis; format: cell-based; procedure, shortened: as §1
BT-474 = experiment: Growth inhibition of human BT474 cells at 0.11 to 3.5 uM measured every 4 hrs for 300 hrs by IncuCyte live cell imaging method; format: functional, cell-based
Procedure, shortened: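 BT474 cells grown with compound; percent confluence tracked by IncuCyte live-cell imaging every 4 h over 300 h.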

[3] = Effective permeability of the compound at pH 7.4 by PAMPA; format: ADME; conditions: for Papp: read-out: Peff
Procedure, shortened: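 PAMPA with a lipid/dodecane artificial membrane and pH 7.4 buffer in donor and acceptor wells. Compounds diluted from 10 mM DMSO stock to 0.05 mM final, 0.5% DMSO. Donor stirred during a 30 min permeation at room temperature. Donor and acceptor concentrations read by UV. Permeability given in 10−6 cm s−1: >100 high, 10–100 moderate, <10 low.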

[4] = Metabolic stability in human BT474 cell culture media assessed as parent compound remaining at 10 uM after 24 hrs by LC-MS/MS analysis; format: physicochemical; conditions: read-out: Stability
[5] = molecular target: T1, Lysine-specific demethylase 5A; experiment: Binding affinity to KDM5A ARID/PhD1 domain deletion mutant (1 to 588 residues) (unknown origin) by ITC assay
[6] = molecular target: T1, Lysine-specific demethylase 5A; experiment: Irreversible inhibition of KDM5A ARID/PhD1 domain deletion mutant (1 to 739 residues) (unknown origin) using 100 uM alpha-KG by succinate-glo demethylase assay
Procedure, shortened: (§2)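 KDM5A(1−739)ΔAP (0.8 μM) preincubated 20 min with 2-fold serial dilutions of compound. Reaction started with αKG (10, 100 or 1000 μM) and H3(1−24)K4me3 (60 μM), 10 μM (NH4)2Fe(SO4)2, 100 μM ascorbate, 50 mM HEPES pH 8.0, 5% DMSO. Run 10 min at ambient temperature, n = 3; succinate read by Succinate-Glo luminescence.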

Homo sapiens [7] = species on record: Homo sapiens; experiment: Selectivity ratio of IC50 for recombinant KDM4A (1 to 350 residues) (unknown origin) to IC50 for recombinant KDM5B ARID/PhD1 domain deletion (1 to 755 residues) (unknown origin)
Procedure, shortened: (§3)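 AlphaLISA using antibody to H3K4 (KDM5B) or H3K9 (KDM4A) methylation to detect demethylation of enzyme-specific histone peptides. Both enzymes are recombinant catalytic domains from E. coli, tested at the same enzyme concentration.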

[8] = molecular target: T1, Lysine-specific demethylase 5A; experiment: Irreversible inhibition of KDM5A ARID/PhD1 domain deletion mutant (1 to 739 residues) (unknown origin) using 10 uM alpha-KG by succinate-glo demethylase assay; procedure, shortened: as §2
[9] = molecular target: T2, Lysine-specific demethylase 4A (Homo sapiens, UniProt O75164); experiment: Irreversible inhibition of recombinant KDM4A (1 to 350 residues) (unknown origin) expressed in Escherichia coli using H3 (1 to 21 residues) K9me3 as substrate preincubated for 10 mins followed by substrate/alphaKG/(NH4)2Fe(SO4)2 addition measured after 1 hr by alphaLISA assay; procedure, shortened: as §3
T2 sequence (O75164 whole entry): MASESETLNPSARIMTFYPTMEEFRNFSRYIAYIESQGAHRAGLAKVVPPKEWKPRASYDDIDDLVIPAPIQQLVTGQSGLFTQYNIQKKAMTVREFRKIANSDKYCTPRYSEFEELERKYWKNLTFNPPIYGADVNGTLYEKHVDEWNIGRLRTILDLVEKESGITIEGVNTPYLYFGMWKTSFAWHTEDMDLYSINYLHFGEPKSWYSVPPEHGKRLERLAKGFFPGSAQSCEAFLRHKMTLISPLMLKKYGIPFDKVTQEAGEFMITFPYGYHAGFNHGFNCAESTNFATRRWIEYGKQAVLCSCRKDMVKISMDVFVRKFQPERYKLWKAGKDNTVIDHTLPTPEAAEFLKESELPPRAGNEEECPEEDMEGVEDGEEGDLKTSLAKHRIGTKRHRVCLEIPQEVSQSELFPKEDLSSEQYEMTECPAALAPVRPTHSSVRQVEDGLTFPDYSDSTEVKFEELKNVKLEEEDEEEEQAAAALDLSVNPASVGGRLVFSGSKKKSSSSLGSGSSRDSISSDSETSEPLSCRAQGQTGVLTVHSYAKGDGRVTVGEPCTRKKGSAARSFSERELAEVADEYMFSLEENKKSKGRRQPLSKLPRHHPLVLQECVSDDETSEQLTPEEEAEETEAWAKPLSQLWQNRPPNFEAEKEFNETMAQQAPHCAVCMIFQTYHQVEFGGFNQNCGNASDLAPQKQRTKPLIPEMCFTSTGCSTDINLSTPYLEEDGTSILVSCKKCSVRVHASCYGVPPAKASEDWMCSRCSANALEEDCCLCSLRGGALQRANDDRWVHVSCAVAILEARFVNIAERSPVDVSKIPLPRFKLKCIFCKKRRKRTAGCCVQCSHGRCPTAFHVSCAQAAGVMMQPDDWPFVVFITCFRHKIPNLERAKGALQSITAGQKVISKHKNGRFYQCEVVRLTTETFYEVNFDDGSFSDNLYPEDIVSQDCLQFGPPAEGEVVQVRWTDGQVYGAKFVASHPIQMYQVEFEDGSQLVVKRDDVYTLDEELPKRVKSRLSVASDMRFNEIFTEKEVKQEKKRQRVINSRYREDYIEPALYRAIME

[10] = molecular target: T1, Lysine-specific demethylase 5A; experiment: Irreversible inhibition of KDM5A ARID/PhD1 domain deletion mutant (1 to 739 residues) (unknown origin) using 1000 uM alpha-KG by succinate-glo demethylase assay; procedure, shortened: as §2
[11] = Drug level in human BT474 cell culture media treated with isopropyl 2-((3-Aminophenyl)(2-(piperidin-1-yl)-ethoxy)methyl)thieno[3,2-b]pyridine-7-carboxylate at 10 uM after 24 hrs by LC-MS/MS analysis; format: physicochemical
[12] = molecular target: T1, Lysine-specific demethylase 5A; experiment: Irreversible inhibition of KDM5A ARID/PhD1 domain deletion mutant (1 to 739 residues) (unknown origin) using alpha-KG by succinate-glo demethylase assay; procedure, shortened: as §2
[13] = molecular target: T1, Lysine-specific demethylase 5A; experiment: Irreversible inhibition of KDM5A ARID/PhD1 domain deletion mutant (1 to 739 residues) (unknown origin) at 100 uM using alpha-KG measured after 4 times of buffer exchange by succinate-glo demethylase assay
Procedure, shortened: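 Enzyme–inhibitor complex preformed ([E] = 5 μM, initial [I] = 100 μM), then four buffer exchanges before Succinate-Glo activity measurement.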

[14] = molecular target: T1, Lysine-specific demethylase 5A; experiment: Irreversible inhibition of KDM5A ARID/PhD1 domain deletion mutant (1 to 739 residues) (unknown origin) using alpha-KG measured immediately by succinate-glo demethylase assay
Procedure, shortened: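 Compound and KDM5A(1−739)ΔAP either without preincubation or preincubated 20 min before αKG addition; activity read by Succinate-Glo.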

[15] = molecular target: T1, Lysine-specific demethylase 5A; experiment: Binding affinity to KDM5A ARID/PhD1 domain deletion mutant (1 to 588 residues) (unknown origin) assessed as covalent modification of enzyme at 0.5 mM after 30 mins by ESI-tandem-MS analysis
Homo sapiens [16] = species on record: Homo sapiens; experiment: Selectivity ratio of IC50 for KDM5A ARID/PhD1 domain deletion mutant (1 to 739 residues) (unknown origin) to IC50 for KDM6A (880 to 1401 residues) (unknown origin)
[17] = molecular target: Lysine-specific demethylase 6A (Homo sapiens, UniProt O15550); experiment: Inhibition of KDM6A (880 to 1401 residues) (unknown origin) using H3 ( 21 to 44 residues) K27me3 as substrate preincubated for 15 min followed by substrate addition measured after 15 mins by FDH-coupled demethylase assay
[18] = molecular target: T1, Lysine-specific demethylase 5A; experiment: Inhibition of KDM5A ARID/PhD1 domain deletion mutant (1 to 739 residues) (unknown origin) using H3 ( 1 to 24 residues) K4me3 as substrate preincubated for 15 min followed by substrate addition measured after 15 mins by FDH-coupled demethylase assay
[19] = molecular target: T2, Lysine-specific demethylase 4A; experiment: Inhibition of KDM4A (1 to 350 residues) (unknown origin) using H3 ( 1 to 15 residues) K9me3 as substrate preincubated for 15 min followed by substrate addition measured after 15 mins by FDH-coupled demethylase assay
Homo sapiens [20] = species on record: Homo sapiens; experiment: Selectivity ratio of IC50 for KDM4A (1 to 350 residues) (unknown origin) to IC50 for KDM5A ARID/PhD1 domain deletion mutant (1 to 739 residues) (unknown origin)
[21] = molecular target: T1, Lysine-specific demethylase 5A; experiment: Irreversible inhibition of KDM5A ARID/PhD1 domain deletion mutant (1 to 739 residues) (unknown origin) assessed as Kinact to Ki ratio
Procedure, shortened: (§4)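 KDM5A (0.8 μM) preincubated with five inhibitor concentrations (0.01–5 μM). At each time point, mixture added to H3 peptide (60 μM) and αKG (100 μM) and stopped after 7 min. Log % remaining activity plotted against preincubation time; negative slopes fitted by nonlinear regression against [I] to give kinact and KI.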

[22] = molecular target: T1, Lysine-specific demethylase 5A; experiment: Irreversible inhibition of KDM5A ARID/PhD1 domain deletion mutant (1 to 739 residues) (unknown origin); procedure, shortened: as §4
[23] = molecular target: T1, Lysine-specific demethylase 5A; experiment: Irreversible inhibition of KDM5A ARID/PhD1 domain deletion mutant (1 to 739 residues) (unknown origin) using alpha-KG as substrate by succinate-glo demethylase assay; conditions: TDE = time-dependent effect; procedure, shortened: as §2
[24] = molecular target: T1, Lysine-specific demethylase 5A; experiment: Irreversible inhibition of 1.6 uM KDM5A ARID/PhD1 domain deletion mutant (1 to 739 residues) (unknown origin) using 100 uM alpha-KG by succinate-glo demethylase assay
Procedure, shortened: (§5)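 Succinate-Glo run with KDM5A(1−739)ΔAP at varied enzyme concentration and 100 μM αKG. H3(1−24)K4me3 60 μM, Fe(II) 10 μM, ascorbate 100 μM, HEPES pH 8.0, 5% DMSO.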

[25] = molecular target: T1, Lysine-specific demethylase 5A; experiment: Irreversible inhibition of 0.4 uM KDM5A ARID/PhD1 domain deletion mutant (1 to 739 residues) (unknown origin) using 100 uM alpha-KG by succinate-glo demethylase assay; procedure, shortened: as §5
[26] = molecular target: T1, Lysine-specific demethylase 5A; experiment: Irreversible inhibition of 0.8 uM KDM5A ARID/PhD1 domain deletion mutant (1 to 739 residues) (unknown origin) using 100 uM alpha-KG by succinate-glo demethylase assay; procedure, shortened: as §5

T1 sequence (P29375 whole entry): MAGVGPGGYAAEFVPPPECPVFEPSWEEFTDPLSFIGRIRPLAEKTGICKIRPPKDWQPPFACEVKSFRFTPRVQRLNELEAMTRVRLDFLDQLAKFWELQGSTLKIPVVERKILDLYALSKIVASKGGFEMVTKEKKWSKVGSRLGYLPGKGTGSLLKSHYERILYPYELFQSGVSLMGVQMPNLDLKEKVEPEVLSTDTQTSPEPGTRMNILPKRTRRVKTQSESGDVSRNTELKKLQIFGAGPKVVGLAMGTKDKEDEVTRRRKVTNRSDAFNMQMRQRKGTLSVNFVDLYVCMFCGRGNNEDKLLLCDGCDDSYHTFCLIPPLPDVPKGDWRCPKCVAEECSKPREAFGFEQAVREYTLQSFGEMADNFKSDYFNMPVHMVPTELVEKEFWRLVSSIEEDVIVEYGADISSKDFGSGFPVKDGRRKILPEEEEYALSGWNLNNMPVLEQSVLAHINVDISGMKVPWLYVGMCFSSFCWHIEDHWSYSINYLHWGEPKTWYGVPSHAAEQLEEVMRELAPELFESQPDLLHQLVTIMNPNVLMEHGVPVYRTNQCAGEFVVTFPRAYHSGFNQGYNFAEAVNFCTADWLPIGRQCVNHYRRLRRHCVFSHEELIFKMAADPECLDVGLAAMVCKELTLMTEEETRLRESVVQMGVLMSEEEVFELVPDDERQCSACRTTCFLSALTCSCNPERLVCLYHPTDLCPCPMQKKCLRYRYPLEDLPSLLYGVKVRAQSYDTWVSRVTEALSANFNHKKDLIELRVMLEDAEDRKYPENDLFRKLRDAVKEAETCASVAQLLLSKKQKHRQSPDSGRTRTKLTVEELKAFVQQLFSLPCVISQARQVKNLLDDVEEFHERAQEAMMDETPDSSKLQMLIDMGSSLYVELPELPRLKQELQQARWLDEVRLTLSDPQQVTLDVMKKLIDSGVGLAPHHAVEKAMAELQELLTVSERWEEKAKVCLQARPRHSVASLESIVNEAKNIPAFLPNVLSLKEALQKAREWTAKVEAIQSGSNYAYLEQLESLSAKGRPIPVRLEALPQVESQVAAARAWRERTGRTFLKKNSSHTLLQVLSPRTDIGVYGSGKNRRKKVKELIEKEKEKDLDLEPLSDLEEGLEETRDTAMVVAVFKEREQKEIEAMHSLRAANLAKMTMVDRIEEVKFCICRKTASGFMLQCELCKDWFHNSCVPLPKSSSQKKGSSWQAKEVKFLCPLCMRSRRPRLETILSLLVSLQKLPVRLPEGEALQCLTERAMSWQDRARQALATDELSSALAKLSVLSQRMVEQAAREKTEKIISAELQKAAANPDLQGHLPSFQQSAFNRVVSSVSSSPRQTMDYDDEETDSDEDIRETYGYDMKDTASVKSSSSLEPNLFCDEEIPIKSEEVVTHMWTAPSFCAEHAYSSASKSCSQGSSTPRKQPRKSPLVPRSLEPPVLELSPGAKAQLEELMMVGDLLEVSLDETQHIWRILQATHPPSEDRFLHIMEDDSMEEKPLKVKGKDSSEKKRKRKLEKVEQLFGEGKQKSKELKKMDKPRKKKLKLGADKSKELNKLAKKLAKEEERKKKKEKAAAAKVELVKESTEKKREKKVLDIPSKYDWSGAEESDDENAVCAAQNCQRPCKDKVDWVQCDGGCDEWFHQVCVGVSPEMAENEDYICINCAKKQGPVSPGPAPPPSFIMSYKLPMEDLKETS
Lysine-specific demethylase 6A, sequence (O15550 whole entry, the tested form may be a part): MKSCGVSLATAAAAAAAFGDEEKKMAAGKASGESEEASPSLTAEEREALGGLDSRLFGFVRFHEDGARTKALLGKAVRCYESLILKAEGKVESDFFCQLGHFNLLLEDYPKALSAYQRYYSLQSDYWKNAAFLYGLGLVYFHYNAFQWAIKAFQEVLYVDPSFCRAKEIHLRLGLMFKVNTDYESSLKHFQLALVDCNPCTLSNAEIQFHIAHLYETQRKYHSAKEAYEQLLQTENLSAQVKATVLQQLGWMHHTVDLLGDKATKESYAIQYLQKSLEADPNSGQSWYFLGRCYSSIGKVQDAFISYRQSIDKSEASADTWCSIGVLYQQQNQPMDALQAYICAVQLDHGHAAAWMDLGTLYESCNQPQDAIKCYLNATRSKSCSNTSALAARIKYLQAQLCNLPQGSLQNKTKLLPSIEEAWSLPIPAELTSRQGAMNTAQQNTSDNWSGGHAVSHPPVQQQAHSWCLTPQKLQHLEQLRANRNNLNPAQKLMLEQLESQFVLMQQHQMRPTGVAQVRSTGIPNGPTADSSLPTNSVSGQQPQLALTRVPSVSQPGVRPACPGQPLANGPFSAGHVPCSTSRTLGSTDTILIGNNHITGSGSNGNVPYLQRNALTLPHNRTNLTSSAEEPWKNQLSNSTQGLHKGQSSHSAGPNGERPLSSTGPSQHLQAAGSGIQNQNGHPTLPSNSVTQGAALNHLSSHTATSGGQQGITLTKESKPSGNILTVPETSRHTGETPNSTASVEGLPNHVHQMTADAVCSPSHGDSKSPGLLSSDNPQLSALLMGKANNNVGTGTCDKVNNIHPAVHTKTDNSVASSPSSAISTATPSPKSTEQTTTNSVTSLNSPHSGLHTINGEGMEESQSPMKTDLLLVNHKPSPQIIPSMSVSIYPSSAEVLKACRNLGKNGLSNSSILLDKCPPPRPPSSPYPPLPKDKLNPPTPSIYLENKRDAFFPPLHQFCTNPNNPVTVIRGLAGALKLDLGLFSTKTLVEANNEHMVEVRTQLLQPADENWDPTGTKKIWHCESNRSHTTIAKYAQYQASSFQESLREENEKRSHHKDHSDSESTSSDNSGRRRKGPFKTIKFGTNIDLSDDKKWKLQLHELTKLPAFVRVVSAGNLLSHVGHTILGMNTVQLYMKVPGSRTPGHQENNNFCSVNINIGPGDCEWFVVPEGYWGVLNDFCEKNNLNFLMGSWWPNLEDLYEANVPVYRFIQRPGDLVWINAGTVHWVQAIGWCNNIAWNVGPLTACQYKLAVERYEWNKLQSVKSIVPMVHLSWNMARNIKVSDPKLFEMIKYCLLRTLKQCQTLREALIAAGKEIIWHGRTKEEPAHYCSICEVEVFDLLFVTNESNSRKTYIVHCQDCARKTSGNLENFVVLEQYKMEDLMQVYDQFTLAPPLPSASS

Compound | remaining at 24 h, 10 µM [4] [%] | Kd [5] [µM] | Ratio IC50 (Homo sapiens [7]) | IC50 [9] [µM] | Ratio IC50 (Homo sapiens [16]) | IC50 [17] [µM] | IC50 [18] [µM] | IC50 [19] [µM] | Ratio IC50 (Homo sapiens [20]) | also measured
CCOC(=O)CCNc1cc(N2CCc3ccccc3CC2)nc(-c2ccccn2)n1 | – | – | – | – | – | – | – | – | – | inhibition [1]: Active; inhibition [2]: Active
CC(C)OC(=O)c1ccnc2cc(C(OCCN3CCCCC3)c3cccc(N)c3)sc12 (configuration not stated) | 75 | – | – | – | – | – | – | – | – | growth inhibition (GI) (BT-474): Active; Peff [3]: 1018 ×10⁻⁶ cm/s
CN1CCCC1CCOC(c1cc2nccc(C(=O)O)c2[nH]1)c1ccccc1Cl (configuration not stated) | – | 0.15 | – | – | – | – | – | – | – | –
Nc1cccc(C(OCCN2CCCCC2)c2cc3nccc(C(=O)O)c3s2)c1 (configuration not stated) | 93 | – | 8.6 | 4.2 | – | – | – | – | – | IC50 [6]: 5.4 µM; IC50 [8]: 0.7 µM; IC50 [10]: > 100 µM; Drug metabolism [11]: Metabolite_Detected; IC50 [12]: 4.9 µM; inhibition [13]: inactive; IC50 [14]: 5.5 µM; Papp [3]: 52.7 ×10⁻⁶ cm/s; Activity [15]: inactive
C=CC(=O)N1CCCN(c2cc(NCCC(=O)O)nc(-c3ccccn3)n2)CC1 | – | 6 | – | – | 1.5 to 1.8 | 39 | 71 | 230 | 3.2 to 3.6 | –
CN(C)C/C=C/C(=O)Nc1cccc(C(OCCN2CCCCC2)c2cc3nccc(C(=O)O)c3s2)c1 (configuration not stated) | 60 | – | 24 | 5.3 | – | – | – | – | – | IC50 [6]: 0.11 µM; IC50 [8]: 0.1 µM; IC50 [10]: 0.18 µM; Ratio [21]: 8 ×10³ /M/s; Ki [22]: 0.41 µM; Kinact [22]: 0.198 min⁻¹; inhibition [23]: Tde; IC50 [12]: 1.24 µM; IC50 [24]: 0.36 µM; IC50 [25]: 0.06 µM; inhibition [13]: Active; IC50 [26]: 0.18 µM; IC50 [14]: 0.11 µM; Papp [3]: < 1 ×10⁻⁶ cm/s; Activity [15]: Active
CN1CCCC1CCOC(c1cc2nccc(C(=O)O)c2s1)c1ccccc1Cl (configuration not stated) | – | 0.26 | 7 | 2.2 | – | – | – | – | – | –
O=C(O)CCNc1cc(N2CCc3ccccc3CC2)nc(-c2ccccn2)n1 | – | 12 | – | – | 1.5 to 1.8 | 69 | 110 | 400 | 3.2 to 3.6 | –
C=CS(=O)(=O)N1CCCN(c2cc(NCCC(=O)O)nc(-c3ccccn3)n2)CC1 | – | 9 | – | – | 1.5 to 1.8 | 55 | 83 | 290 | 3.2 to 3.6 | –
